KCNQ1 act: potentiators or activators of KCNQ1 channel, primary screen, cell-based, thallium flux, high-throughput. Potassium voltage-gated channel subfamily KQT member 1 (Homo sapiens), P51787. CHO-K1 KCNQ1, thallium flux FluxOR fluorescence; hits give high values. B-score at 10 µM. 0.35% of 310,000 active. AID 2648, 2010;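 active = fluorescence ratio B-score, a plate-corrected score, at least three library SD, with initial intensity B-score within 5 SD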
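assay system = CHO-K1 cells stably expressing KCNQ1 | medium = assay buffer, equal DMSO in all wells | timing = 37 °C overnight plating, 90-min dark dye load, 20-min compound pretreatment | measured by = kinetic FluxOR thallium fluorescence, 10-s 1-Hz baseline, 110-s post-stimulus read | measure = fluorescence change relative to baseline, converted to B score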
KCNK9 block: KCNK9 potassium channel inhibitors, primary screen, HEK293 cells, thallium flux | AID 488922, 2010 | B-score at 10 µM | FluxOR thallium flux fluorescence; hits give low values | 1.2% of 310,000 active;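 active = ratio B-score over 3 SD below the library mean, with starting fluorescence within 5 SD of its mean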;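 note: negative B-score means less thallium flux so channel inhibition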
Target sequence (Q9NPC2 whole entry, looked up): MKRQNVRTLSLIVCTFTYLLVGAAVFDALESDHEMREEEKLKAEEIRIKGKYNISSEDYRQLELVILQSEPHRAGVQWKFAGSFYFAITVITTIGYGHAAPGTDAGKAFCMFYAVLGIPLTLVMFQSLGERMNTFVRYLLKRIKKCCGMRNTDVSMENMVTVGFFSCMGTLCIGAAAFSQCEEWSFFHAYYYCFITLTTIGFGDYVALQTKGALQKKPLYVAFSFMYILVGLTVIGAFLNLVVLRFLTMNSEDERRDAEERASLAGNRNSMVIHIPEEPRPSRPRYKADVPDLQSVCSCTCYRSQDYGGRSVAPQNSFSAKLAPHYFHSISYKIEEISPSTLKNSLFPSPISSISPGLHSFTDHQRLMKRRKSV
KCNK3 inh: human KCNK3 channel inhibitors, primary screen, CHO cells, FluxOR thallium flux, B-score. AID 602410, 2012. Potassium channel subfamily K member 3 (Homo sapiens), O14649. FluxOR fluorescence; hits give low values. B-score at 10 µM. 0.84% of 340,000 active;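 active = B-score under library mean minus 4 SD, starting fluorescence ratio at most library mean plus 5 SD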;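 note: more negative B-score means stronger inhibition of thallium flux through KCNK3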
KCNQ1 block: inhibitors of human KCNQ1 channel, primary screen, cell-based, thallium flux, high-throughput | CHO-K1 KCNQ1, FluxOR thallium flux fluorescence; hits give high values | Potassium voltage-gated channel subfamily KQT member 1 (Homo sapiens), P51787 | B-score at 10 µM | 1.3% of 310,000 active;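 active = compounds whose thallium flux B-score, printed positive for inhibition, exceeds three library SD while starting fluorescence stays within three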;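 note: channel opened by potassium depolarization with thallium stimulus after 20 min compound exposure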
hERG rescue: hERG rescue from dofetilide block, primary screen, cell-based, CHO-hERG, FluxOR thallium flux, dofetilide IC70; dofetilide IC70 present; Voltage-gated inwardly rectifying potassium channel KCNH2 (Homo sapiens), Q12809; activation (rescue from dofetilide block), less the hit threshold, % at 10 µM; 0.51% of 310,000 active; AID 1511, 2009;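 active = activation above the mean of controls blocked by dofetilide plus 5 SD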;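 note: thallium influx through hERG after potassium depolarization seen as dye fluorescence rise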
Cl transport mod: KCC2 cotransporter modulators, thallium flux, primary screen, cell-based, HEK293 KCC2, FluoZin-2 fluorescence, MLSMR; AID 1456, 2008; KCC2 cells, thallium flux FluoZin-2 fluorescence; B-score of Tl+ flux slope (higher = more flux/activation; lower = inhibition) at 10 µM; Solute carrier family 12 member 5 (Homo sapiens), Q9H2X9; 2.2% of 190,000 active;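 active = thallium flux slope and its plate-corrected score both differing from the plate sample mean at a set confidence after two filtering rounds, in either direction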;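 note: slope of fluorescence scaled to starting intensity during 10 to 20 s after thallium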
A number is an active result; . = inactive; / = no result shown. An excerpt weighted towards active compounds, which were near 4.1% of everything screened.

SMILES	KCNQ1 act	KCNK9 block	KCNK3 inh	KCNQ1 block	hERG rescue	Cl transport mod
CC(Oc1cccc(Cl)c1)C(=O)Nc1cc(S(=O)(=O)N2CCOCC2)ccc1N1CCCCC1 (centres undefined)	.	.	.	7	.	/
Cc1ccc(NC(=O)C(c2ccccc2)C2CCCC2)cc1 (centres undefined)	.	-6.7	.	.	.	.
COc1ccc(NC(=O)c2cccc(S(=O)(=O)N3CCOCC3)c2)cn1	.	-6.92	.	.	.	/
O=C(O)C(Cc1ccccc1)N1C(=O)c2ccccc2C1=O (centres undefined)	.	.	.	.	.	.
O=C(Nc1nnc(-c2ccccc2)o1)c1cc(Cl)sc1Cl	.	.	.	.	.	60
Cc1ccnc(NC(=O)CNC(=O)Cc2cccc3ccccc23)c1	.	.	.	.	.	/
COc1ccccc1NC(=O)Nc1ccc(-n2ccc(C(F)(F)F)n2)cc1	.	-7.8	.	.	.	.
Cc1ccc(NS(=O)(=O)c2ccc(C(=O)N3CCN(S(=O)(=O)c4ccccc4)CC3)cc2)cc1	.	.	.	.	.	/
C/C(=N\NC(=S)NC1CCCCC1)c1ccc(Cl)c(Cl)c1	.	.	.	.	.	.
O=C(COC(=O)c1cccc(OC(F)F)c1)NCC1CCCO1 (centres undefined)	/	/	.	/	/	/
N#Cc1ccc(C(=O)Nc2nnc(-c3cccs3)o2)cc1	.	.	.	.	.	6.7
COc1ccc(OC)c(S(=O)(=O)N2CCC(NC(=O)c3ccccc3)CC2)c1	.	-7.26	.	.	.	/
CC1CCCN(C(=O)c2ccc(NC(=O)CC3SC(N4CCCC4)=NC3=O)cc2)C1 (centres undefined)	.	.	.	.	.	/
Cn1c(C(=O)N2CCCC(C(=O)NCc3cccs3)C2)cc2sccc21 (centres undefined)	.	.	.	.	6.0	.
CCN(Cc1ccccc1)C(=S)NC(=O)c1ccccc1Br	43	.	.	.	21.7	/
COCCn1c(C)cc(C(=O)COC(=O)C2CC(=O)N(CCc3ccc(OC)c(OC)c3)C2)c1C (centres undefined)	.	.	.	.	.	/
CCOC(=O)Cc1csc(SCC(=O)Nc2cc(Cl)ccc2Oc2ccccc2)n1	.	.	.	11	.	/
CC(C)NS(=O)(=O)c1ccc(NC(=O)C(C)Oc2ccc(C(=O)c3ccccc3)cc2)cc1 (centres undefined)	12	.	.	.	.	.
CCOC(=O)c1c(NC(=O)c2ccccc2C(=O)O)sc2c1CCC2	.	.	.	.	.	/
CC(C)C(=O)Nc1nnc(S(=O)(=O)N(C)c2ccc(Cl)cc2)s1	.	.	.	.	.	/
O=C(O)/C(=C\c1ccc(-c2ccccc2[N+](=O)[O-])o1)c1ccccc1	.	.	.	.	.	/
Cc1cc(C(=O)COC(=O)c2ccccc2O)c(C)n1Cc1cccs1	.	.	.	.	.	.
Cc1cc(Cn2nnc3ccccc32)c(O)c(C(C)(C)C)c1	.	.	.	.	.	/
CC(OC(=O)c1oc2ccccc2c1COc1ccccc1)C(=O)NC(N)=O (centres undefined)	.	.	.	.	.	.
CC(=O)OCC(=O)[C@@]1(OC(C)=O)[C@@H](C)C[C@H]2[C@@H]3C[C@H](F)C4=CC(=O)C=C[C@]4(C)[C@@]3(F)[C@@H](O)C[C@@]21C	29	.	.	.	.	.
SMILES	KCNQ1 act	KCNK9 block	KCNK3 inh	KCNQ1 block	hERG rescue	Cl transport mod
Cn1ccnc1Sc1cc(NCCCO)c([N+](=O)[O-])c2nonc12	.	.	.	6	.	.
COC(=O)C1CCCCN1C(=O)c1cc(COc2cccc3cccnc23)on1 (centres undefined)	.	.	.	.	.	/
Cc1noc(C)c1C(=O)N(CC(C)C)c1nc2ccccc2s1	.	.	.	.	.	/
CC(c1ccco1)N(C(=O)c1ccccc1NS(=O)(=O)c1cc([N+](=O)[O-])ccc1Cl)c1ccccn1 (centres undefined)	.	.	.	.	.	5.4
CN(C)C(=O)CSc1cccc2cccnc12	.	.	.	.	.	8.1
O=C(c1cnn(C(=O)c2ccc(O)cc2)c1)c1ccccc1O	.	.	/	6	.	.
Cc1ccc(NC(=O)c2ccc(S(=O)(=O)N3CCOCC3)cc2)cc1	.	.	.	.	.	/
CCOc1ccc(C(=O)NC(=S)N(Cc2ccccc2)Cc2ccccc2)cc1	75	.	.	.	27	/
COc1ccc(S(=O)(=O)N2CCCC(C(=O)NC3CC3)C2)cc1Cl (centres undefined)	.	.	.	.	.	/
O=C(CN1C(=O)NC2(CCCCC2)C1=O)Nc1ccc2c(c1)OCCCO2	/	/	.	/	/	/
COc1ccc(-c2oc3ccc(-c4ccc5c(c4)OCO5)cc3c2C#CC2(O)CCCCC2)cc1	.	.	.	.	.	/
Cc1ccccc1NC(=S)N(CCN(C)C)C(C)c1ccco1 (centres undefined)	.	.	.	.	.	.
O=[N+]([O-])c1ccc(/C=C/C2=NN(c3ccccc3)C(c3ccco3)C2)o1 (centres undefined)	.	.	-9.67	.	.	.
Cc1c(C)n(C(=O)CN2CCC(C(N)=O)CC2)c2ccccc12	.	.	.	.	.	.
CC(C)CC(=O)c1c[nH]c(C(=O)NCc2ccc(F)cc2)c1	.	.	.	.	.	/
CCc1nc(SCC(=O)N2CC(=O)Nc3ccccc32)c2c(C)c(C)sc2n1	.	.	.	.	.	5.5
COc1cc(OC)c(C2=NOC(C(=O)N3CCN(C(=O)c4ccco4)CC3)C2)cc1Cl (centres undefined)	.	.	.	.	.	.
Cc1ccc(NC(=S)N=Nc2c(O)n(C)c3ccc(S(=O)(=O)N4CCOCC4)cc23)cc1	.	.	.	.	.	9.6
CC(=O)c1c(N)[nH]c(-c2ccccc2)nc1=S	.	.	.	.	.	/
COC(=O)C1=C(C)N=C2SCCC(=O)N2C1/C=C/c1ccccc1 (centres undefined)	.	.	-8.92	.	.	.
COc1ccc2nc(/N=C/c3c(C)[nH]n(-c4ccc(C)cc4C)c3=O)sc2c1	28	.	.	.	56	62
CCN(c1cccc(C)c1)S(=O)(=O)c1cnc[nH]1	.	.	.	.	5.3	/
COc1cc(C2c3cc4c(cc3C(OC3OC5COC(c6cccs6)OC5C(O)C3O)C3COC(=O)C23)OCO4)cc(OC)c1O (centres undefined)	.	.	.	8	.	.
O=C(C1=C[C@@H](c2coc3ccccc3c2=O)C[C@@H](OCc2ccc(CO)cc2)O1)N1CCN(Cc2ccccc2)CC1	.	.	.	.	.	-3.3
COc1ccc(CN(CCC#N)C(=S)NC(=O)c2ccccc2)cc1	.	.	.	.	.	17
O=C(CC(=O)c1ccccc1)CC(O)(C=Cc1ccccc1)c1ccccc1 (centres undefined)	/	/	-9.09	/	/	/
